Here are results for 4 compounds from ChEMBL document CHEMBL4002546, “Evaluation of 7-arylaminopyrazolo[1,5-a]pyrimidines as anti-Plasmodium falciparum, antimalarial, and Pf-dihydroorotate dehydrogenase inhibitors” (Eur J Med Chem, 2017).

Data set [1] deals with Plasmodium falciparum. In words: Antiplasmodial activity against chloroquine-resistant/mefloquine-sensitive Plasmodium falciparum W2 infected in human A+ erythrocytes assessed as inhibition of parasite growth by HRP2 detection based assay. Type of data set: functional, cell-based. In outline: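 W2 blood-stage culture in A+ human erythrocytes in RPMI 1640 with 10% A+ human serum at 37 °C, under 3% O2/5% CO2. Growth was read with monoclonal antibodies against histidine- and alanine-rich protein II (HRPII). IC50 was estimated by curve fitting against drug-free controls.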

Data set [2] deals with Plasmodium berghei. In words: Antimalarial activity against Plasmodium berghei NK65 infected in mouse assessed as reduction in parasitemia at 5 mg/kg, po administered daily for 3 consecutive days starting 24 hrs post inoculum challenge containing parasitized red blood cells measured on day 5 by giemsa staining based microscopic method. Type of data set: functional. The procedure, abridged: (§1)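 P. berghei NK65 maintained by weekly blood passage. Mice inoculated i.p. with 1 × 10⁶ infected erythrocytes, randomized after ~24 h into groups of five. Oral dosing at 5 mg/kg once daily for 3 days, freshly diluted in 3% DMSO in RPMI; vehicle and amodiaquine controls. Parasitemia read on Giemsa-stained, methanol-fixed tail-blood thin smears. Inhibition is relative to untreated mice, taken as 100% growth.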

Data set [3] relates to Plasmodium falciparum. In words: Antiplasmodial activity against chloroquine-resistant Plasmodium falciparum W2 infected in human A+ erythrocytes after 48 hrs by SYBR Green based fluorescence assay. Type of data set: functional, cell-based. The note with it: W2, 48 h. In outline:
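W2 parasites kept at 37 °C in A+ human red cells in RPMI 1640 with 10% A+ human serum, under 3% O2/5% CO2/91% N2. Serial dilutions were run at 0.5% parasitemia and 2% haematocrit for 48 h at 37 °C. Cells were lysed in Tris/EDTA/saponin/Triton buffer with SYBR Safe for 30 min in the dark, then read at ex 485/em 535 nm. IC50 was curve-fitted against drug-free controls.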

The test system of data set [4] is Plasmodium falciparum. In words: Inhibition of N-terminally truncated Plasmodium falciparum SUMO-tagged DHODH (159 to 569 residues) expressed in Escherichia coli BL21(DE3) assessed as residual activity at 50 uM using L-dihydroorotate as substrate by DCIP-based colorimetric assay relative to control. In outline: (§2)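 Recombinant PfDHODH expressed in E. coli BL21(DE3) from a SUMO-His construct, IPTG-induced. Purified by Ni-NTA, then ULP1 tag cleavage, then size exclusion. Activity measured as continuous DCIP reduction at 600 nm over 60 s at 25 °C. Reaction: 50 mM Tris pH 8.15, 150 mM KCl, 0.1% Triton X-100, 1 mM L-dihydroorotate, 100 µM CoQ₀, 60 µM DCIP, 50 nM enzyme. Four replicates per concentration; activity relative to no-inhibitor control. IC50 from nonlinear fit.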

Data set [5] concerns Plasmodium berghei. In words: Antimalarial activity against Plasmodium berghei NK65 infected in mouse assessed as reduction in parasitemia at 5 mg/kg, po administered daily for 3 consecutive days starting 24 hrs post inoculum challenge containing parasitized red blood cells measured on day 11 by giemsa staining based microscopic method. Type of data set: functional. In outline: as §1

Data set [6] can be described thus: Inhibition of N-terminally truncated Plasmodium falciparum SUMO-tagged DHODH (159 to 569 residues) expressed in Escherichia coli BL21(DE3) using L-dihydroorotate as substrate by DCIP-based colorimetric assay. The procedure, abridged:
as §2

Data set [7] is described as follows: Selectivity index, ratio of MLD50 for african green monkey BGM cells to IC50 for chloroquine-resistant Plasmodium falciparum W2 infected in human A+ erythrocytes by SYBR Green based fluorescence assay. Type of data set: toxicity, cell-based.
The subject of data set [8] is Plasmodium berghei. In words: Antimalarial activity against Plasmodium berghei NK65 infected in mouse assessed as reduction in parasitemia at 5 mg/kg, po administered daily for 3 consecutive days starting 24 hrs post inoculum challenge containing parasitized red blood cells measured on day 7 by giemsa staining based microscopic method. Type of data set: functional. The procedure, abridged:
as §1

Data set [9] is described as follows: Cytotoxicity against African green monkey BGM cells assessed as lethality after 24 hrs by neutral red dye based assay. Conditions: chlorocebus aethiops, read-out: MLD50. Type of data set: cell-based. The procedure, abridged:
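BGM monkey kidney cells grown in RPMI 1640 with 10% heat-inactivated foetal serum and gentamicin. Cells were seeded at 1 × 10⁵ cells/mL and left 18 h to adhere. Compounds were added across a 1000–1 dilution range for 24 h at 37 °C in 5% CO2. Cells took up neutral red for 2 h, were fixed with formaldehyde/CaCl2 and extracted with alcohol-acetic acid, then read at A540. Viability is % of untreated cells; MLD50 was calculated from this.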

The subject of data set [10] is Plasmodium berghei. In words: Antimalarial activity against Plasmodium berghei NK65 infected in mouse assessed as reduction in parasitemia at 5 mg/kg, po administered daily for 3 consecutive days starting 24 hrs post inoculum challenge containing parasitized red blood cells measured on day 9 by giemsa staining based microscopic method. Type of data set: functional. In outline:
as §1

The nature of data set [11]: Solubility of the compound at >100 uM. Type of data set: physicochemical.
In data set [12] the test system is Plasmodium falciparum. In words: Antiplasmodial activity against chloroquine-resistant Plasmodium falciparum W2 infected in human A+ erythrocytes assessed as inhibition of [3H]-hypoxanthine incorporation after 42 hrs by beta counting method. Type of data set: functional, cell-based. The procedure, abridged: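 W2 parasites cultured at 37 °C in A+ human erythrocytes in RPMI 1640 with 10% A+ human serum, under low O2 (3% O2, 5% CO2). Compound dilutions were tested at 1% parasitemia and 1% haematocrit. [3H]-hypoxanthine uptake was read by beta counting after 42 h. IC50 was derived by curve fitting relative to drug-free controls.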

The target in data set [13] is Dihydroorotate dehydrogenase (quinone), mitochondrial (Homo sapiens) (UniProt Q02127). In words: Inhibition of recombinant human DHODH assessed as residual activity at 50 uM using L-dihydroorotate as substrate by DCIP-based colorimetric assay relative to control. In outline: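 Recombinant human DHODH at 20 nM final, in 50 mM Tris pH 8.15 with 150 mM KCl and 0.1% Triton X-100. Substrate was 1 mM L-dihydroorotate, with CoQ0 as acceptor and DCIP as dye. DCIP reduction was followed at 610 nm for 60 s at 25 °C, against a no-enzyme reference. Four replicates per concentration; activity is % of the uninhibited control.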

The nature of data set [14]: Selectivity index, ratio of MLD50 for african green monkey BGM cells to IC50 for chloroquine-resistant Plasmodium falciparum W2 infected in human A+ erythrocytes by [3H]-hypoxanthine incorporation assay. The note with it: read-out: Selectivity Index. Type of data set: toxicity, cell-based.

Sequence of Dihydroorotate dehydrogenase (quinone), mitochondrial (Homo sapiens) (Q02127 whole entry): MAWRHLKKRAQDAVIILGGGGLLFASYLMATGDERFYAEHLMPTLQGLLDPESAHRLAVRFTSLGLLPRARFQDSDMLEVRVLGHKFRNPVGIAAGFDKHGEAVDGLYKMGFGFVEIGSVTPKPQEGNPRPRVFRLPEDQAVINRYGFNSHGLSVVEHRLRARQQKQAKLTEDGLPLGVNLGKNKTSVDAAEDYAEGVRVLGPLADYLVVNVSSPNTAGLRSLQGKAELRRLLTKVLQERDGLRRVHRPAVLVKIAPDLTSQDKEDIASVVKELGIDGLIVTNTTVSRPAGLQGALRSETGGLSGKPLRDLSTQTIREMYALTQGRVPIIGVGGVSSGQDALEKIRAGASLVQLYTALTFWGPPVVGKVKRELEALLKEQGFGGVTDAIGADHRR

On to `COc1ccc(Nc2cc(C)nc3nc(C(F)(F)F)nn23)cc1`, for which the IC50 (usually the midpoint of a concentration-inhibition curve) with Plasmodium falciparum [1] came to 0.4 µM.

Take `CCN(CC)CCCC(C)Nc1cc(C)nc2nc(C(F)(F)F)nn12` (stereo unspecified): the IC50 in the data set with Plasmodium falciparum [1] was 39 µM.

Take `FC(F)(F)c1cc(Nc2cc(Cl)cc(Cl)c2)n2nc(C(F)(F)F)nc2n1`: in the data set on Plasmodium falciparum [1], the IC50 turned out to be 12.3 µM.

In the case of `Cc1cc(Nc2ccc3ccccc3c2)n2nc(C)cc2n1`, the inhibition in vivo (in general, the relative decrease from the control value, in per cent) at 5 mg/kg is 50% with Plasmodium berghei [2], 65% with Plasmodium berghei [5], 40% in the data set with Plasmodium berghei [8] and 53% in the data set on Plasmodium berghei [10]. Further, the IC50 in the data set with Plasmodium falciparum [3] was determined as 5.1 µM; in data set [6] it was 4 µM; in the data set with Plasmodium falciparum [12], 5.1 µM. For the same compound, the Activity in the data set on Plasmodium falciparum [4] turned out to be 41%; in [13], 71.9%. Besides, the selectivity ratio in [7] and in data set [14] was 79.6 in each case. Besides, the CC50 at 24 h in data set [9] worked out at 406 µM. Also, in [11], the solubility result was “Insoluble”.
